In the library only some 2.5% were active in any assay of this set; here they are far more common.
NSD2 HMT inh: inhibitors of human histone methyltransferase NSD2. inhibition, % at 12.5 µM. actives 0.54% (n = 310,000). NSD2 peptide methylation, AlphaScreen, 120 min
DYRK1A inh: inhibitors of rat Dyrk1A kinase; Q63470; ADP-Glo luminescence, NFATc1 peptide; inhibition, % at 12.5 µM; actives 0.43% (n = 310,000); AID 504441;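 also: plate controls were vehicle with enzyme for no effect and no enzyme for full effect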
SR-BI DiI inh: mouse SR-BI HDL lipid transfer inhibition | Q61009 | ldlA[mSR-BI] CHO cells, DiI-HDL uptake fluorescence, 3 h | inhibition, % at 12.5 µM | actives 0.96% (n = 320,000);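 active = mean replicate inhibition of at least 70% and a set share of replicates each scoring 70 or more; inconclusive = meets just one of the two criteria; inactive = fails both criteria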;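 also: 0% = median of neutral control wells and 100% = median of positive control wells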
SR-BI uptake up: enhances SR-BI lipid uptake from DiI-HDL; actives 0.096% (n = 320,000); AID 504775; CHO ldlA[mSR-BI] cells, DiI-HDL uptake fluorescence, 3 h; 100 = double the neutral-control signal; activation, % at 12.5 µM;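 active = mean replicate activation of at least 60% and every replicate at or above 60%; inconclusive = mean or all-replicate condition met, but not both; inactive = mean below 60% and not all replicates reaching 60%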;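 also: 0% = median plate neutral-control signal and 100% = twice that signal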
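Test system: SR-BI-overexpressing, LDLR-lacking CHO cells; Medium: Ham's F12 with 0.5% BSA, HEPES 25 mM, pH 7.4; Schedule: 3 h, 37 °C; Technique: bottom-read fluorescence, 550/595 nm.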
dFosB act-1: activators of mouse delta FosB homodimer; P13346; purified delta FosB, TAMRA-CDK5 oligo fluorescence polarization; percent of positive-control signal above neutral wells; activation, % at 25 µM; actives 0.99% (n = 340,000); AID 493131;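 active = mean activation above about 17%, with every replicate also reaching it, limit read from the data, passing the limit was not always enough; inconclusive = only one of the two conditions met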
CDK5 inh: inhibitors of human CDK5/p35 kinase. Q00535+Q15078. Recombinant CDK5/p35, ADP-Glo luminescence, 60 min. inhibition, % at 10 µM. actives 0.01% (n = 330,000). AID 488839;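 active = highest replicate inhibition of at least 50% and at least 75% of replicates reaching 50%; inconclusive = only one of the two criteria met; inactive = both criteria failed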;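 also: plate controls were DMSO neutral control for no effect and GW8510 at 10 µM for full effect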
Target sequence (Q00535 whole entry, looked up): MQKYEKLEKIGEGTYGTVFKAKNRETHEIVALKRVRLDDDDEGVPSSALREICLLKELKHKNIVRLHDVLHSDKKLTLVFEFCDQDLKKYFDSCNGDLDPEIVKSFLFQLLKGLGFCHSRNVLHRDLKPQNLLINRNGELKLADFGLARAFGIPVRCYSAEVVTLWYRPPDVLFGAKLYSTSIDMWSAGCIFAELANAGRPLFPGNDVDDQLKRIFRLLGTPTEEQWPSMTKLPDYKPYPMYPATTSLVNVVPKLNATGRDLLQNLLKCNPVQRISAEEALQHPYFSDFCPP
Target sequence (Q15078 whole entry, looked up): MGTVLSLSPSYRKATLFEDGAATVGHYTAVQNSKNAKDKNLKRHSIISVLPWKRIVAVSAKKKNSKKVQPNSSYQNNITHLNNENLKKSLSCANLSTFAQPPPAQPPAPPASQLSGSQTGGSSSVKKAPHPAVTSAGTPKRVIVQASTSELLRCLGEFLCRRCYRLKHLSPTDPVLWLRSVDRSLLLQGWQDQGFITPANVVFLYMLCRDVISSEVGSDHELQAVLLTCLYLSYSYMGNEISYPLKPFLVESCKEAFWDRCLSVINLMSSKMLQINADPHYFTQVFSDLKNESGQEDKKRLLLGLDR
dFosB act-2: activators of mouse delta FosB homodimer DNA binding; shares compounds with dFosB act-1; purified delta FosB, TAMRA-CDK5 oligo fluorescence polarization; normalised: neutral wells 0, positive control 100; activation, % at 24.9 µM; 2,400 tested, under 10 active; AID 588690;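 active = highest replicate activation at or above 34% and every replicate reaching that threshold; inconclusive = meets only one of the two criteria; inactive = meets neither criterion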;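 also: higher polarization means more probe DNA bound by delta FosB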
Active calls of the source: *; ? = inconclusive; . = no result shown. Rule as the data show it, unless noted: active = inhibition above about 50%; inactive = the rest.

SMILES | NSD2 HMT inh | DYRK1A inh | SR-BI DiI inh | SR-BI uptake up | dFosB act-1 | CDK5 inh | dFosB act-2
COc1ccc(C(=O)N/N=C/c2ccc(OC)c(COc3ccccc3)c2)cc1 | -2 | -2 | 44 | -44 | -5 | -1 | .
CC(C)C[C@@H](CN1CCCC1CN1C(=S)NC[C@@H]1Cc1ccc(O)cc1)N1C[C@H](Cc2ccccc2)N(CC2CCCCCC2)C1=S (stereo partly specified) | . | . | -8 | 8 | 45* | -1 | 5
O=C(OCc1ccc(Br)cc1)c1cccnc1Cl | 6 | -6 | . | . | -1 | 0 | .
O=C(CSc1nnc(NC(=O)c2ccco2)s1)NC1CCCCC1 | 3 | -2 | -5 | 5 | 22* | 1 | 7
CCNC(=O)N1c2ccc(OCC)cc2C(C)=CC1(C)C | 10 | 0 | 67 | -67 | 1 | -1 | .
CCc1ccc(NC(=O)Cn2c(=O)n(CCCC(=O)NCc3ccco3)c(=O)c3ccccc32)cc1 | . | -1 | 3 | -3 | 6 | 0 | .
O=C(C1CCCN(S(=O)(=O)c2cccc3ccccc23)C1)N1CCN(Cc2ccccc2)CC1 (stereo unspecified) | 8 | . | . | . | . | . | .
O=C(CCCCn1c(=O)c2ccccc2n(CC(=O)Nc2cccc(F)c2)c1=O)NCc1ccco1 | -1 | -3 | -16 | 16 | 24* | -2 | -7
CC(=O)Nc1ccc(N2C(=O)c3ccc(C(=O)Nc4nnc(SCc5ccc(F)cc5)s4)cc3C2=O)cc1 | 1 | -2 | -11 | 11 | 56* | 0 | 2
CCCC1=NN2C(=N)/C(=C\c3ccc(SCc4ccco4)o3)C(=O)N=C2S1 | . | 0 | -13 | 13 | -14 | 1 | .
COc1ccc(C(=O)N2C(=O)c3ccc(N)cc3C2=O)cc1 | . | -1 | -4 | 4 | 49* | 0 | 4
O=[N+]([O-])c1ccc(N2CCOCC2)nc1 | 1 | 2 | -16 | 16 | 0 | 1 | .
COc1ccc(-c2cc(C(=O)Nc3cc(C)nn3-c3ccccc3)no2)cc1 | -5 | 5 | 18 | -18 | 23* | 2 | -3
CN(C)S(=O)(=O)c1cccc(NC(=O)c2cccc(S(=O)(=O)N3CCc4ccccc43)c2)c1 | 0 | 4 | 61 | -61 | -2 | -1 | .
CN(C)CCN(C(=O)c1cccc2ccccc12)c1nc2cc3c(cc2s1)OCO3 | 5 | 1 | 11 | -11 | 41* | -1 | 0
O=C(CSc1nc2cc(Cl)c(Cl)cc2[nH]1)c1ccc2c(c1)OCO2 | -1 | 5 | 6 | -6 | 28* | 3 | 4
Cc1cc(N2CCN(C)CC2)nc2ccc(NC(=S)NCCCN3CCc4ccccc4C3)cc12 | . | -4 | . | . | 31* | -1 | 0
Cc1ccc(-c2csc(/C=C3\SC(C)C(=O)N3CC(=O)Nc3ccccc3F)n2)cc1 (stereo unspecified) | 1 | 0 | . | . | 18* | -6 | 0
Nc1c(C(=O)Nc2ccccc2Cl)nnn1-c1ccc2c(c1)OCCO2 | -8 | -7 | 24 | -24 | 43* | 2 | 4
CC(=O)Nc1ccc2nc(NC(=O)c3cccs3)sc2c1 | -2 | -1 | 6 | -6 | 22* | 0 | -2
O=C(Nc1cccnc1)c1ccc(CSc2ccc(Cl)cc2)o1 | 1 | . | . | . | . | . | .
CC(=O)Nc1ccc(S(=O)(=O)NCC(=O)OCC(=O)NNC(=O)c2ccccc2)cc1 | -3 | -8 | -4 | 4 | -6 | -1 | .
Cc1ccc(NC(=O)c2cc(-c3cc(Cl)ccc3O)n[nH]2)cc1C | -1 | -1 | 5 | -5 | 22* | 1 | 4
Cc1ccc(NC(=O)CNC(=O)C23CC4CC(CC(C4)C2)C3)nc1 | 2 | . | . | . | . | . | .
COC(=O)NN=C1CCC(c2ccccc2)CC1 (stereo unspecified) | 0 | -7 | -27 | 27 | -9 | -1 | .
